Here are results for six molecules from ChEMBL document CHEMBL1127428, “Studies of the active conformation of a novel series of benzamide dopamine D2 agonists” (J Med Chem, 1994).

For series [1], the target named is D(2) dopamine receptor (Rattus norvegicus, UniProt P61169). As to the kind of experiment: Binding affinity towards Dopamine D2 receptor from rat striatal membranes, using [3H]- spiperone as radioligand. The essentials: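 Displacement of [3H]spiperone (0.2 nM, final) from rat striatal membranes; nonspecific binding defined with (+)-butaclamol (1 μM). Four to six concentrations, each run in triplicate; IC50 obtained by nonlinear regression.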
D(2) dopamine receptor (Rattus norvegicus, UniProt P61169), sequence (P61169 whole entry): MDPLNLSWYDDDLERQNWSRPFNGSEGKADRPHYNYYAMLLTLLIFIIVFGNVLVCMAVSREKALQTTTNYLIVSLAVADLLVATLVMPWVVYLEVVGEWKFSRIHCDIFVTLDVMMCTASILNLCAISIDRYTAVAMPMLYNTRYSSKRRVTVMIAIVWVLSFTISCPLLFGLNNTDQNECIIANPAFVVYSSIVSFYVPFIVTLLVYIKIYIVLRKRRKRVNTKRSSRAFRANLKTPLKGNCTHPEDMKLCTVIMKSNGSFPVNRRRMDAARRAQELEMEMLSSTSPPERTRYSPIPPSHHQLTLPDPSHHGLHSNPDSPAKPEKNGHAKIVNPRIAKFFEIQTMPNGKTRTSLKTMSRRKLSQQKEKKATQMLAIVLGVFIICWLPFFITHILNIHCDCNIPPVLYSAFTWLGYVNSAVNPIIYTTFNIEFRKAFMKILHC

The target of series [2] is D(2) dopamine receptor (Homo sapiens, UniProt P14416). As to the kind of experiment: In vitro inhibition of forskolin-stimulated cAMP accumulation in GH4C1 cells transfected with the human Dopamine D2 receptor. The format is functional, cell-based, GH4-C1. On the technique in general: Cyclic AMP is a second messenger, typically raised through Gs and lowered through Gi signalling.
D(2) dopamine receptor (Homo sapiens, UniProt P14416), sequence (P14416 whole entry): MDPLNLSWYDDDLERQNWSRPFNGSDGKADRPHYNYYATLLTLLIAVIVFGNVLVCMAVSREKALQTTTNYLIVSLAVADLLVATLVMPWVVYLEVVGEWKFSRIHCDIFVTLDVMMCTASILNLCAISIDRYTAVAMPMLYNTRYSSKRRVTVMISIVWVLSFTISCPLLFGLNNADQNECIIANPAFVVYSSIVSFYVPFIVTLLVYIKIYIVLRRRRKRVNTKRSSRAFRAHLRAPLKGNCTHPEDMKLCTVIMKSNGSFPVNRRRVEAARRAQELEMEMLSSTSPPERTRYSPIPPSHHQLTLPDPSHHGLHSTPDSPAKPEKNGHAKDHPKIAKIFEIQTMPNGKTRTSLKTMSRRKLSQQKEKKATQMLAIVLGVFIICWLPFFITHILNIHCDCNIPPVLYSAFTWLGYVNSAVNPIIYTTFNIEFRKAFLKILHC

Series [3] in a line: (§1) Tested in vitro for intrinsic activity relative to quinpirole. The essentials:
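GH4C1 cells transfected with human D2 receptor (long form); agonism read as inhibition of forskolin-stimulated cAMP accumulation. Intrinsic activity = maximal response relative to the full D2 agonist quinpirole (set at 1.0).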

Series [4] is filed under the species Mus musculus. Put plainly: Tested for the inhibition of Spontaneous locomotor activity. The format is functional. The essentials: (§2)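 Mice dosed ip, then immediately tested for 1 h of exploratory locomotion in darkened cylindrical photobeam chambers. Activity expressed as percent of vehicle-treated animals. ED50 (95% confidence range) derived from three to six doses, 6–18 animals per dose.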

Series [5] can be described thus: as §1. The format is ADME. The method in brief: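 Human D2 receptor (long form) expressed by transfection in GH4C1 cells. Agonism was read as inhibition of forskolin-stimulated cAMP accumulation. Intrinsic activity was the maximal response expressed relative to the maximal response of the full D2 agonist quinpirole.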
For series [6], the system named is Mus musculus. Put plainly: Tested for the inhibition of Spontaneous locomotor activity; Not active, ED50 > 30 mg/kg. The format is functional, organism-based. The arrangement: dose 30 mg/kg. The essentials: as §2

Activity calls are given as the source filed them. The calls are words filed in the database; no cut-off is given here.

With `O=C(N[C@H]1CC[C@H](CCN2CCN(c3ccccn3)CC2)CC1)c1ccccc1`, at D(2) dopamine receptor [1], the IC50 – broadly, the point on the concentration scale where inhibition reaches its midpoint – amounted to 443 nM. In addition, at D(2) dopamine receptor [2], the EC50 (commonly the concentration needed to bring the measured effect to its halfway point) was determined as 4.9 nM. Moreover, in series [3], the Intrinsic activity is listed as 0.83. The 50% effect level in the series listed under Mus musculus [4] (ED50) was put at a dose of 0.16 mg/kg.
`O=C(N[C@@H]1CC[C@H]2C[C@H](N3CCN(c4ccccn4)CC3)CC[C@@H]2C1)c1ccccc1` came in with a half-maximal inhibitory concentration (IC50) at D(2) dopamine receptor [1] of 5800 nM. The EC50 on D(2) dopamine receptor [2] is more than 1000 nM. Besides, the ED50 – broadly, the dose that gives a 50% effect, or the effect in half of the subjects – in the series listed under Mus musculus [4] was 14.3 mg/kg.
For the molecule `CCCN1CCC[C@@H]2Cc3n[nH]cc3C[C@H]21` (single isomer, unassigned) [QUINPIROLE], the Intrinsic activity in series [5] was determined as 1.
`O=C(N[C@H]1CC[C@H]2C[C@@H](N3CCN(c4ccccn4)CC3)CC[C@@H]2C1)c1ccccc1` came in with an IC50 at D(2) dopamine receptor [1] of 1100 nM. A half-maximal response on D(2) dopamine receptor [2] (EC50) required 240 nM. The same molecule came in with an Intrinsic activity in series [3] of 0.63. For the same molecule, the ED50 in the series filed under Mus musculus [4] came out at 6.9 mg/kg.
In the case of `O=C(N[C@@H]1CC[C@H]2C[C@@H](N3CCN(c4ccccn4)CC3)CC[C@@H]2C1)c1ccccc1`, the IC50 at D(2) dopamine receptor [1] is 72.7 nM. Also, the EC50 on D(2) dopamine receptor [2] was found to be 10.4 nM. Also, the Intrinsic activity in series [3] worked out at 0.98. Besides, in the series filed under Mus musculus [4], it took a dose of 0.1 mg/kg to reach the 50% effect level (ED50).
As to `O=C(N[C@H]1CC[C@H]2C[C@H](N3CCN(c4ccccn4)CC3)CC[C@@H]2C1)c1ccccc1`, on D(2) dopamine receptor [1], the IC50 was 7100 nM. The ED50 result in the series with Mus musculus [6] is “inactive”. Besides, the EC50 on D(2) dopamine receptor [2] is more than 1000 nM.
